Source: ChEMBL document CHEMBL4270643, “Structure-based drug design: Synthesis and biological evaluation of quinazolin-4-amine derivatives as selective Aurora A kinase inhibitors” (Eur J Med Chem, 2018)
Activity calls are given as the source filed them. The calls are words filed in the database; no cut-off is given here.

How the values were obtained:
Mus musculus [1] = assay: Toxicity in BALB/c athymic nude mouse xenografted with human MDA-MB-231 cells assessed as effect on lung weight at 30 mg/kg, ig administered every 2 days for 18 days measured post last dose; type: organism-based; settings: in vivo, po
In short: (§1)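 Xenograft-bearing nude mice dosed intragastrically every 2 days for 18 days; body weight tracked throughout. After treatment ended, liver, lung, kidney and spleen weighed in untreated, vehicle and dosed groups; unpaired two-tailed t-test; mean ±SD, n=4.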

Aurora kinase A = biological target: T1, Aurora kinase A (Homo sapiens, UniProt O14965); assay: Inhibition of Aurora A (unknown origin) using FAM-labelled peptide as substrate pretreated for 10 mins followed by substrate addition and measured after 60 mins by fluorescence assay
T1 sequence (O14965 whole entry): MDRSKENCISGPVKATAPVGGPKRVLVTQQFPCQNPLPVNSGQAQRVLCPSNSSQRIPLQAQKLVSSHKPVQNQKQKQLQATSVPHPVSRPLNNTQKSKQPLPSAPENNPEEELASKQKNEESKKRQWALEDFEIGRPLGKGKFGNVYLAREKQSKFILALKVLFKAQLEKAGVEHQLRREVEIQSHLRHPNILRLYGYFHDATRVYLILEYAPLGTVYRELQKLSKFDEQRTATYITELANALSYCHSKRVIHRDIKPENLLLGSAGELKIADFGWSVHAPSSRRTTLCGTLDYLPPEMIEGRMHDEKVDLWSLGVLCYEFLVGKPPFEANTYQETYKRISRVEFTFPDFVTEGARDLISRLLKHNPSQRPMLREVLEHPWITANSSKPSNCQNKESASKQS
In short: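 Kinase IC50 values are the mean of at least two independent experiments; selectivity is the Aurora A/B ratio of these IC50s.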

Mus musculus [2] = assay: Toxicity in BALB/c athymic nude mouse xenografted with human MDA-MB-231 cells assessed as effect on RBC level at 30 mg/kg, ig administered every 2 days for 18 days measured post last dose; type: organism-based; settings: in vivo, po
In short: (§2)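 After the 18-day intragastric course (every 2 days), blood cell counts taken from untreated, vehicle and dosed mice; groups compared by unpaired two-tailed t-test; mean ±SD, n=4.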

Mus musculus [3] = assay: Toxicity in BALB/c athymic nude mouse xenografted with human MDA-MB-231 cells assessed as effect on MCHC level at 30 mg/kg, ig administered every 2 days for 18 days measured post last dose; type: organism-based; settings: in vivo, po; in short: as §2
MCF7 = assay: Antiproliferative activity against human MCF7 cells after 48 hrs by CCK8 assay; type: functional, cell-based; settings: Homo sapiens, MCF7, 48 h; read-out: IC50
[4] = biological target: Voltage-gated inwardly rectifying potassium channel KCNH2 (Homo sapiens, UniProt Q12809); assay: Inhibition of human ERG expressed in CHO cells at -80 mV holding potential by whole-cell patch clamp method; type: cell-based
MDA-MB-231 [5] = assay: Cell cycle arrest in human MDA-MB-231 cells assessed as accumulation at G2/M phase after 24 hrs by propidium iodide staining based flow cytometry; type: functional
In short: (§3)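 MDA-MB-231 cells exposed to test compound at indicated doses, MLN8237, or 0.1% DMSO control for 24 h; cell-cycle distribution, including G2/M and 4N/8N populations, read by flow cytometry.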

Mus musculus [6] = assay: Toxicity in BALB/c athymic nude mouse xenografted with human MDA-MB-231 cells assessed as effect on HCT level at 30 mg/kg, ig administered every 2 days for 18 days measured post last dose; type: organism-based; settings: in vivo, po; in short: as §2
K562 = assay: Antiproliferative activity against human K562 cells after 48 hrs by CCK8 assay; type: functional, cell-based; settings: Homo sapiens, K562, 48 h; read-out: IC50
Mus musculus [7] = assay: Toxicity in BALB/c athymic nude mouse xenografted with human MDA-MB-231 cells assessed as effect on WBC level at 30 mg/kg, ig administered every 2 days for 18 days measured post last dose; type: organism-based; settings: in vivo, po; in short: as §2
[8] = biological target: T2, Aurora kinase A (Homo sapiens) (UniProt O14965); assay: Inhibition of Aurora A phosphorylation at Thr288 residue in human 293T cells at 1 to 2 uM after 24 hrs by western blot analysis; type: cell-based
T2 sequence (whole entry): T1 sequence (O14965 whole entry)
In short: (§4)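 293T cells treated 24 h with increasing doses or 0.1% DMSO control; lysates probed by Western blot for p-Aurora A (Thr288) and p-histone H3 (Ser10), with GAPDH as loading control.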

Mus musculus [9] = assay: Toxicity in BALB/c athymic nude mouse xenografted with human MDA-MB-231 cells assessed as body weight loss at 30 mg/kg, ig administered every 2 days for 18 days measured during compound dosing; type: organism-based; settings: in vivo, po; in short: as §1
DU-145 = assay: Antiproliferative activity against human DU145 cells after 48 hrs by CCK8 assay; type: functional, cell-based; settings: DU-145, 48 h
MDA-MB-231 [10] = assay: Induction of apoptosis in human MDA-MB-231 cells assessed as annexin-V positive cells at 5 uM after 48 hrs by Annexin-V-FITC/propidium iodide staining based flow cytometry (reference value: 15.46 +/- 1.18%); type: functional
MDA-MB-231 [11] = assay: Inhibition of colony formation in human MDA-MB-231 cells assessed as reduction in number of colonies at 3 uM after 7 days by crystal violet staining based assay; type: functional, cell-based
In short: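 Colony formation of MDA-MB-231 cells grown 7 days with 3 µM compound or 0.1% DMSO; colony numbers counted and compared against control.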

MDA-MB-231 [12] = assay: Antitumor activity against human MDA-MB-231 cells xenografted in BALB/c athymic nude mouse assessed as tumor weight at 30 mg/kg, ig administered every 2 days for 18 days (reference value: 1.7 +/- 0.84 g); type: functional
In short: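 Nude mice with established MDA-MB-231 xenografts dosed intragastrically every 2 days for 18 days; vehicle control group; n=4 per group. Tumor volume estimated over time and compared by two-way repeated-measures ANOVA; dissected tumors weighed at end. Data as mean ±SD.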

Mus musculus [13] = assay: Toxicity in BALB/c athymic nude mouse xenografted with human MDA-MB-231 cells assessed as effect on PLT level at 30 mg/kg, ig administered every 2 days for 18 days measured post last dose; type: organism-based; settings: in vivo, po; in short: as §2
Mus musculus [14] = assay: Toxicity in BALB/c athymic nude mouse xenografted with human MDA-MB-231 cells assessed as effect on kidney weight at 30 mg/kg, ig administered every 2 days for 18 days measured post last dose; type: organism-based; settings: in vivo, po; in short: as §1
Mus musculus [15] = assay: Toxicity in BALB/c athymic nude mouse xenografted with human MDA-MB-231 cells assessed as effect on MCH level at 30 mg/kg, ig administered every 2 days for 18 days measured post last dose; type: organism-based; settings: in vivo, po; in short: as §2
MDA-MB-231 [16] = assay: Cell cycle arrest in human MDA-MB-231 cells assessed as accumulation of cells with 4N/8N DNA content after 24 hrs by propidium iodide staining based flow cytometry; type: functional; in short: as §3
Mus musculus [17] = assay: Toxicity in BALB/c athymic nude mouse xenografted with human MDA-MB-231 cells assessed as effect on RDW-SD level at 30 mg/kg, ig administered every 2 days for 18 days measured post last dose; type: organism-based; settings: in vivo, po; in short: as §2
MDA-MB-231 [18] = assay: Induction of apoptosis in human MDA-MB-231 cells assessed as annexin-V positive cells at 2 uM after 48 hrs by Annexin-V-FITC/propidium iodide staining based flow cytometry (reference value: 15.46 +/- 1.18%); type: functional
SK-BR-3 = assay: Antiproliferative activity against human SKBR3 cells after 48 hrs by CCK8 assay; type: functional, cell-based; settings: Homo sapiens, SK-BR-3, 48 h; read-out: IC50
Aurora kinase B = Aurora kinase B (Homo sapiens, UniProt Q96GD4); assay: Inhibition of Aurora B in human 293T cells assessed as reduction in histone H3 phosphorylation at Ser10 residue at 1 to 2 uM after 24 hrs by Western blot analysis; type: cell-based; in short: as §4
Chain of Aurora kinase B (Q96GD4 whole entry): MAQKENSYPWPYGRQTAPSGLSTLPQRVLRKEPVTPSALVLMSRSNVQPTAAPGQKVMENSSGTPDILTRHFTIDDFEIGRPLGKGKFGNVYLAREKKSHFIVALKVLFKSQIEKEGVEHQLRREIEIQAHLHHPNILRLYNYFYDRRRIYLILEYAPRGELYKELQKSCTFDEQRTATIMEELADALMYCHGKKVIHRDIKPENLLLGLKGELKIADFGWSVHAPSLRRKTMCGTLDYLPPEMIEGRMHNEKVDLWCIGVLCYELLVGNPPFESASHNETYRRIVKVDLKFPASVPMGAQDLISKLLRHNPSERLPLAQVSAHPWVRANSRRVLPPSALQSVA

Chain of Voltage-gated inwardly rectifying potassium channel KCNH2 (Q12809 whole entry): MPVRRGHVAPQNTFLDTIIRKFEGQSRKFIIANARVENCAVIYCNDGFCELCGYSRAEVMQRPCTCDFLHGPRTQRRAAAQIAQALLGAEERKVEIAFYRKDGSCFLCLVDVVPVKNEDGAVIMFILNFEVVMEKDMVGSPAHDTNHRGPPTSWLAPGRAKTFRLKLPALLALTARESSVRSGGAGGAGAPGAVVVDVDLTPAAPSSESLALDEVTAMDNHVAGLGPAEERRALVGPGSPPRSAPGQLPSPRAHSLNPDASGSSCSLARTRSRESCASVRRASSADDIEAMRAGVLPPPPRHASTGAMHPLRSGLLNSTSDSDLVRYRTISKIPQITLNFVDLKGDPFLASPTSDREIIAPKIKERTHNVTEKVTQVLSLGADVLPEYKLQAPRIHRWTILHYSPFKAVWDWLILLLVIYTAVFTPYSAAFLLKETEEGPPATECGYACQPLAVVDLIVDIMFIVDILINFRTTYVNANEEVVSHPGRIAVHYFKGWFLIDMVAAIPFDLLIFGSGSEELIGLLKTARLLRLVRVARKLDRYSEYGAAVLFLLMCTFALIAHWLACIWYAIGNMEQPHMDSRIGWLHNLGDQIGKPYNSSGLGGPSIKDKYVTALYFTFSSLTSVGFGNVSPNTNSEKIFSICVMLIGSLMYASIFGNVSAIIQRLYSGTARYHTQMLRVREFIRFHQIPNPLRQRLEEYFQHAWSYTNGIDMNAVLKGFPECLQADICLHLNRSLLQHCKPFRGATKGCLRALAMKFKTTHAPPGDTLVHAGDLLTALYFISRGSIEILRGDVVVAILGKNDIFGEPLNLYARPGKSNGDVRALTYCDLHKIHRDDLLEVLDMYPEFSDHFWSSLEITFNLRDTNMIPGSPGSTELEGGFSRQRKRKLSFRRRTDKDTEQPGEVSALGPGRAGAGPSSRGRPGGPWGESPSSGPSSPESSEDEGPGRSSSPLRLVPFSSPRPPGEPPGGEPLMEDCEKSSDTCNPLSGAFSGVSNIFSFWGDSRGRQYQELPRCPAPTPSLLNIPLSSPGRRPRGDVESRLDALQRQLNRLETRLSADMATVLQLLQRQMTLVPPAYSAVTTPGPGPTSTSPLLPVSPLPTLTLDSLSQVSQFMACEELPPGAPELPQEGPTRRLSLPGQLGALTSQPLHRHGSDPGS

- IC50 (Aurora kinase A): 0.038 µM
- IC50 (MCF7): 2.23 µM
- IC50 (K562): 1.09 µM
- inhibition [8]: Active
- IC50 (DU-145): 2.05 µM
- IC50 (SK-BR-3): 2.4 µM
- inhibition (INH) (Aurora kinase B): Not Active
SMILES: CCOC(=O)C1CCN(c2ccc3c(Nc4cc(C)[nH]n4)nc(-c4ccccc4)nc3c2)CC1
- Activity (Mus musculus [1]): Non-Toxic
- Activity (Mus musculus [2]): Non-Toxic
- Activity (Mus musculus [3]): Non-Toxic
- IC50 [4]: > 10 µM
- Activity (MDA-MB-231 [5]): Dose-dependent effect
- Activity (Mus musculus [6]): Non-Toxic
- Activity (Mus musculus [7]): Non-Toxic
- Activity (Mus musculus [9]): Non-Toxic
- Activity (MDA-MB-231 [10]): 47.1%
- Activity (MDA-MB-231 [11]): Active
- Activity (MDA-MB-231 [12]): 0.85 g
- Activity (Mus musculus [13]): Non-Toxic
- Activity (Mus musculus [14]): Non-Toxic
- Activity (Mus musculus [15]): Non-Toxic
- Activity (MDA-MB-231 [16]): Dose-dependent effect
- Activity (Mus musculus [17]): Non-Toxic
- Activity (MDA-MB-231 [18]): 42.33%
